Where “and” joins values, the source holds several entries; their conditions need not be identical. Equal entries are not always repeated.
Test system: U2OS
Experiment: Multiplex assay against U2OS
Format: toxicity, cell-based
Conditions: human
Outline: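 On a CQ1 microscope at 37°C and 5% CO2, live cells were imaged after compound addition. They had been stained at seeding with Hoechst33342, BioTracker Green Microtubule Cytoskeleton Dye, MitoTracker Red and Annexin V Alexa Fluor 680. CellPathfinder machine-learning gating assigned cells to Hoechst high-intensity objects or normal cells, normal cells to healthy, pyknosed or fragmented nuclei, and pyknosed cells to mitotic or apoptotic. Tubulin, mitochondrial-mass and membrane-permeability phenotypes are per cents of healthy-nucleus cells.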

[1] = 12 h, 1 µM, compound concentration 1 uM
[2] = 12 h, 10 µM, compound concentration 10 uM
[3] = 24 h, 1 µM, compound concentration 1 uM
[4] = 24 h, 10 µM, compound concentration 10 uM
[5] = 48 h, 1 µM, compound concentration 1 uM
[6] = 48 h, 10 µM, compound concentration 10 uM

CN1CCC(C(=O)c2cccc(NC(=O)c3c(F)cc(F)cc3F)n2)CC1
Population Apoptotic (%) [1]: 90% and 57% | Population Fragmented Nuclei (%) [1]: 20% | Population Healthy Nuclei (%) [1]: 70% and 71% | Population Hoechst High Intensity Objects (%) [1]: 2% and 1% | Population Membrane Permeable-Phenotype (%) [1]: 8% and 9% | Population Mitochondria Different-Phenotype (%) [1]: 3% and 11% | Population Normal (%) [1]: 97% and 98% | Population Pyknosed Nuclei (%) [1]: 9% and 7% | Population Tubulin-Different-Phenotype (%) [1]: 5% and 6% | Total Cell Count [1]: 218 and 89 | Population Apoptotic (%) [2]: 65% and 64% | Population Fragmented Nuclei (%) [2]: 27% and 14% | Population Healthy Nuclei (%) [2]: 63% and 68% | Population Hoechst High Intensity Objects (%) [2]: 1% | Population Membrane Permeable-Phenotype (%) [2]: 14% and 15% | Population Mitochondria Different-Phenotype (%) [2]: 13% and 18% | Population Mitotic Cells (%) [2]: 34% and 35% | Population Normal (%) [2]: 98% | Population Pyknosed Nuclei (%) [2]: 9% and 16% | Population Tubulin-Different-Phenotype (%) [2]: 12% and 15% | Total Cell Count [2]: 270 and 103 | Population Apoptotic (%) [3]: 85% and 72% | Population Fragmented Nuclei (%) [3]: 22% and 18% | Population Healthy Nuclei (%) [3]: 67% and 71% | Population Hoechst High Intensity Objects (%) [3]: 2% and 0% | Population Membrane Permeable-Phenotype (%) [3]: 4% and 6% | Population Mitochondria Different-Phenotype (%) [3]: 3% and 10% | Population Mitotic Cells (%) [3]: 14% and 27% | Population Normal (%) [3]: 97% and 99% | Population Pyknosed Nuclei (%) [3]: 9% | Population Tubulin-Different-Phenotype (%) [3]: 3% and 0% | Total Cell Count [3]: 284 and 113 | Population Apoptotic (%) [4]: 82% and 66% | Population Fragmented Nuclei (%) [4]: 21% and 15% | Population Healthy Nuclei (%) [4]: 68% | Population Hoechst High Intensity Objects (%) [4]: 2% and 5% | Population Membrane Permeable-Phenotype (%) [4]: 8% and 10% | Population Mitochondria Different-Phenotype (%) [4]: 9% and 15% | Population Mitotic Cells (%) [4]: 17% and 33% | Population Normal (%) [4]: 97% and 94% | Population Pyknosed Nuclei (%) [4]: 9% and 15% | Population Tubulin-Different-Phenotype (%) [4]: 5% and 10% | Total Cell Count [4]: 298 and 126 | Population Apoptotic (%) [5]: 100% and 89% | Population Fragmented Nuclei (%) [5]: 17% and 29% | Population Healthy Nuclei (%) [5]: 70% and 57% | Population Hoechst High Intensity Objects (%) [5]: 2% and 5% | Population Membrane Permeable-Phenotype (%) [5]: 4% and 12% | Population Mitochondria Different-Phenotype (%) [5]: 1% and 8% | Population Mitotic Cells (%) [5]: 0% and 10% | Population Normal (%) [5]: 97% and 94% | Population Pyknosed Nuclei (%) [5]: 11% and 13% | Population Tubulin-Different-Phenotype (%) [5]: 2% and 4% | Total Cell Count [5]: 394 and 149 | Population Apoptotic (%) [6]: 85% | Population Fragmented Nuclei (%) [6]: 18% and 15% | Population Healthy Nuclei (%) [6]: 69% | Population Hoechst High Intensity Objects (%) [6]: 3% | Population Membrane Permeable-Phenotype (%) [6]: 8% and 16% | Population Mitochondria Different-Phenotype (%) [6]: 3% and 10% | Population Mitotic Cells (%) [6]: 14% | Population Normal (%) [6]: 96% | Population Pyknosed Nuclei (%) [6]: 12% and 14% | Population Tubulin-Different-Phenotype (%) [6]: 3% and 8% | Total Cell Count [6]: 398 and 189

COc1c(C)cc(NC(=O)c2nn(Cc3ccc(F)cc3)c3c2CN(C(=O)c2ccc[nH]2)C[C@]3(C)C(N)=O)cc1C
Population Apoptotic (%) [1]: 65% and 83% | Population Fragmented Nuclei (%) [1]: 22% and 21% | Population Healthy Nuclei (%) [1]: 65% and 72% | Population Hoechst High Intensity Objects (%) [1]: 2% | Population Membrane Permeable-Phenotype (%) [1]: 8% | Population Mitochondria Different-Phenotype (%) [1]: 3% and 12% | Population Mitotic Cells (%) [1]: 34% and 16% | Population Normal (%) [1]: 97% | Population Pyknosed Nuclei (%) [1]: 12% and 6% | Population Tubulin-Different-Phenotype (%) [1]: 5% and 9% | Total Cell Count [1]: 247 and 102 | Population Apoptotic (%) [2]: 33% and 60% | Population Fragmented Nuclei (%) [2]: 26% and 11% | Population Healthy Nuclei (%) [2]: 43% and 66% | Population Hoechst High Intensity Objects (%) [2]: 9% and 8% | Population Membrane Permeable-Phenotype (%) [2]: 77% and 54% | Population Mitochondria Different-Phenotype (%) [2]: 90% and 97% | Population Mitotic Cells (%) [2]: 66% and 39% | Population Normal (%) [2]: 90% and 91% | Population Pyknosed Nuclei (%) [2]: 29% and 21% | Population Tubulin-Different-Phenotype (%) [2]: 95% and 100% | Total Cell Count [2]: 223 and 119 | Population Apoptotic (%) [3]: 67% and 61% | Population Fragmented Nuclei (%) [3]: 16% and 17% | Population Healthy Nuclei (%) [3]: 71% and 70% | Population Hoechst High Intensity Objects (%) [3]: 5% and 0% | Population Membrane Permeable-Phenotype (%) [3]: 8% and 7% | Population Mitochondria Different-Phenotype (%) [3]: 6% and 2% | Population Mitotic Cells (%) [3]: 32% and 38% | Population Normal (%) [3]: 94% and 99% | Population Pyknosed Nuclei (%) [3]: 12% and 11% | Population Tubulin-Different-Phenotype (%) [3]: 7% and 6% | Total Cell Count [3]: 265 and 111 | Population Apoptotic (%) [4]: 66% and 65% | Population Fragmented Nuclei (%) [4]: 26% and 13% | Population Healthy Nuclei (%) [4]: 41% and 53% | Population Hoechst High Intensity Objects (%) [4]: 12% and 7% | Population Membrane Permeable-Phenotype (%) [4]: 46% and 49% | Population Mitochondria Different-Phenotype (%) [4]: 92% and 91% | Population Mitotic Cells (%) [4]: 33% and 34% | Population Normal (%) [4]: 87% and 92% | Population Pyknosed Nuclei (%) [4]: 31% and 33% | Population Tubulin-Different-Phenotype (%) [4]: 94% and 91% | Total Cell Count [4]: 216 and 123 | Population Apoptotic (%) [5]: 79% and 84% | Population Fragmented Nuclei (%) [5]: 18% and 15% | Population Healthy Nuclei (%) [5]: 68% and 70% | Population Hoechst High Intensity Objects (%) [5]: 2% and 5% | Population Membrane Permeable-Phenotype (%) [5]: 4% and 9% | Population Mitochondria Different-Phenotype (%) [5]: 3% and 4% | Population Mitotic Cells (%) [5]: 20% and 15% | Population Normal (%) [5]: 97% and 94% | Population Pyknosed Nuclei (%) [5]: 13% | Population Tubulin-Different-Phenotype (%) [5]: 2% and 5% | Total Cell Count [5]: 365 and 152 | Population Apoptotic (%) [6]: 84% and 87% | Population Fragmented Nuclei (%) [6]: 31% and 22% | Population Healthy Nuclei (%) [6]: 24% and 47% | Population Hoechst High Intensity Objects (%) [6]: 17% and 9% | Population Membrane Permeable-Phenotype (%) [6]: 69% and 50% | Population Mitochondria Different-Phenotype (%) [6]: 85% and 81% | Population Mitotic Cells (%) [6]: 15% and 12% | Population Normal (%) [6]: 82% and 90% | Population Pyknosed Nuclei (%) [6]: 44% and 29% | Population Tubulin-Different-Phenotype (%) [6]: 90% and 80% | Total Cell Count [6]: 212 and 150
